Reference: PubChem BioAssay AID652250 (Vanderbilt Specialized Chemistry Center, 2013)
Calls of active or inactive are those of the source.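 Rule for the calls: active = compounds leaving under half of the peptide-driven platelet calcium rise; inactive = the rest.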

Target: Proteinase-activated receptor 4 (Homo sapiens) (UniProt Q96RI0)
Assay: inhibition of PAR4-AP calcium signal – cell-based, single concentration, washed platelets, Fluo4 calcium (AID 652250)
Conditions: PAR4-AP calcium Fluo4 fluorescence
Summary of the method: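 System: Fluo4-AM-loaded washed human platelets; Probe or stimulus: 80 µM PAR4-AP; Signal: fluorescence at 480/540 nm, 1 s intervals; Replicates: triplicate wells.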

Sequence of Proteinase-activated receptor 4 (Homo sapiens) (Q96RI0 whole entry, looked up): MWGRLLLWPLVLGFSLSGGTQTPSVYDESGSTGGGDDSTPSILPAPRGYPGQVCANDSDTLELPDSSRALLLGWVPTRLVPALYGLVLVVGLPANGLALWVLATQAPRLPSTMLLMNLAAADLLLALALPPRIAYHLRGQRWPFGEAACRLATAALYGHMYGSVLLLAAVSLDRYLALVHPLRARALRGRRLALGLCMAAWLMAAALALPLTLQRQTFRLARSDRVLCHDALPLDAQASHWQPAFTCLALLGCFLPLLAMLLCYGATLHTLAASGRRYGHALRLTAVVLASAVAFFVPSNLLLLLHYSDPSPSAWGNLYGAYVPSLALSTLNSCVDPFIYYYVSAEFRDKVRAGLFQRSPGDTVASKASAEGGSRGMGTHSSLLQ

Compound	IC50 [µM]
COc1ccc(-c2cn(Cc3cccc(S(C)(=O)=O)c3)c3ccccc23)cn1	10
Fc1ccc(-c2cn(Cc3ccccc3)c3ccccc23)cn1	10

Same assay, conditions: PAR4-AP calcium Fluo4 fluorescence, at 10 µM, hits give low values

Compound	% of max PAR4-AP calcium response
COc1ccc2c(c1)c(CC(=O)N1CCC(C(N)=O)CC1)c(C)n2C(=O)c1ccc(Cl)cc1	inactive
S=C(c1cn(Cc2ccccc2Cl)c2ccccc12)N1CCCC1	inactive
COCCCNC(=O)Cn1cc(C(=O)C(F)(F)F)c2ccccc21	inactive
Cc1c(C)n(CC(O)CNCCCO)c2ccccc12 (stereo not drawn)	inactive
O=C(c1cn(CCOc2ccccc2F)c2ccccc12)C(F)(F)F	inactive
Cc1cccc(NC(=O)Cn2cc(C(=O)C(F)(F)F)c3ccccc32)c1	inactive
S=C(c1cn(Cc2ccc(Cl)cc2)c2ccccc12)N1CCCC1	inactive
O=C(Cn1cc(CO)c2ccccc21)Nc1ccc(Cl)cc1	inactive
Cn1cc(CCCC(=O)NCc2cccs2)c2ccccc21	inactive
O=C(c1cn(CCOc2ccc(Cl)cc2)c2ccc(Br)cc12)C(F)(F)F	inactive
Cc1ccc(-n2cc(-c3ccccc3)c3c(NCC4CCCO4)ncnc32)cc1Cl (stereo not drawn)	inactive
O=C(c1cn(CCOc2ccc(F)cc2)c2ccccc12)C(F)(F)F	inactive
Cn1cc(CC(=O)NCC2COc3ccccc3O2)c2ccccc21 (stereo not drawn)	inactive
c1ccc(Cn2cc(-c3cncnc3)c3ccccc32)cc1	inactive
OCCCNc1ncnc2c1c(-c1ccccc1)cn2-c1cccc(Cl)c1	inactive
Clc1ccc(-n2cc(-c3ccccc3)c3c(NCc4cccs4)ncnc32)cc1	inactive
FC(F)(F)c1cccc(-c2cn(Cc3ccccc3)c3ccccc23)c1	inactive
CCCCNC(=O)n1ccc(C(=O)Nc2ccc(C)cc2C)n1	inactive
CCc1cc(C(=O)Cc2cnn(-c3ccccc3)c2)c(O)cc1O	inactive
Cc1cc(OCCn2cc(C(=S)N3CCOCC3)c3ccccc32)ccc1Cl	inactive
OCCCc1cn(-c2ccccc2)c2ccccc12	inactive
